Screening results from PubChem BioAssay.
Mdm2 ligase inh: inhibitors of human Mdm2 E3 ubiquitin ligase. Q00987. cell-based MDM2 ubiquitination luciferase reporter, 2 h; 0 = plate control, 100 = twice control, blank-subtracted. hit rate 0.11% among 210,000. signal enhancement, % at 5 µM;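 active = signal enhancement of 30% or more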;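 also: luminescence tracks abundance of the self-degrading MDM2-luciferase fusion protein; higher signal means inhibition of MDM2 E3 ligase activity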
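Material: Stable MDM2–luciferase fusion reporter cells | Amount: 2000 cells seeded into each well | Dosing: One concentration, 5 µM, with 0.2% DMSO | Incubation: 4 h cell settling then 2 h compound exposure, 37 °C | Measured by: Luciferase luminescence | Read-out basis: % enhancement relative to plate controls after blank subtraction | Benchmarks: Control and blank well means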
HSV replic up: HSV replication enhancement. HSV replication augmentation in cells, fold increase. maximum fold increase. hit rate 0.005% among 220,000. AID 1956; in the data active = maximum fold increase above about 1.5; inconclusive = no clear call, values can overlap the other calls; tested in PC3 cells
HSF-1 act: increases HSF-1 driven luciferase reporter signal; hit rate 1.7% among 300,000; AID 504408; activation, % at 9 µM; NIH3T3-HGL HSF-1 luciferase reporter, MG132, 8 h; 100% = twice DMSO control signal;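 active = mean replicate activation of at least 50% with a set share of replicates each reaching 50%; inconclusive = only one of those two conditions met; inactive = mean below 50% and too few replicates reaching it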;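 also: 0% = median of the neutral control wells and 100% = twice that signal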
HSF1 inh: HSF1 inhibition | NIH3T3-HGL HSE-luciferase, MG132-induced, luminescence 8 h; stronger effect = lower value | activity change, negative = inhibition, % at 7.5 µM (by protocol) | AID 2098 | hit rate 0.77% among 300,000;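 active = more than half of replicate wells show activity change below -50%, luminescence cut by over half; inconclusive = some wells, but at most half, below -50%; inactive = no replicate well below -50%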;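 also: luciferase reports HSF-1 transcriptional activity via heat shock element; 0% = median of DMSO wells and -100% = zero luminescence signal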
Rad51 HR inh: Rad51 (human) homologous recombination inhibition. hRad51 DNA strand exchange, fluorescence dequenching. inhibition, % at 10 µM. hit rate 0.085% among 200,000. AID 1385;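 active = inhibition above 40% at the single screening dose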;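 also: 0% = DMSO control wells and 100% = blanks with heterologous ssDNA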
Target sequence (Q06609 whole entry, looked up): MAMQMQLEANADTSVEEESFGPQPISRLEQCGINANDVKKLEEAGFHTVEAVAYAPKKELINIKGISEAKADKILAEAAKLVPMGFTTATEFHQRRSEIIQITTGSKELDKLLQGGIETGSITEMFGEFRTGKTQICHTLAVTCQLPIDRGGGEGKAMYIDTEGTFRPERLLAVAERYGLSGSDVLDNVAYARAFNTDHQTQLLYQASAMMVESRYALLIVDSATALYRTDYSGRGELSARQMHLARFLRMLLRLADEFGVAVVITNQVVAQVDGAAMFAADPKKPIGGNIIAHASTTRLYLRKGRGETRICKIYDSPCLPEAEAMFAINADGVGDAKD
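Test system: preformed human Rad51 ssDNA filaments; also added: Donor/quencher-labelled 47-bp dsDNA substrate; doses: 10 µM final, single point; times: 37 °C 15-min filament assembly, 30-min compound preincubation, 15-min exchange; detection: FRET fluorescence dequenching, excitation 485 nm, emission 520 nm; read-out basis: Fluorescence-based percent inhibition, control- and blank-normalised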
Hsp70 act: Hsp70 transcriptional activation, primary screen; HeLa Hsp70 promoter luciferase reporter, luminescence; scaled: vehicle 0, proteasome-inhibitor control 100%; activation, % at 10 µM; hit rate 0.04% among 200,000;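 active = activation above the mean across all tested compounds plus 3 SD, cutoff set per campaign, cut at about 5.5% in these data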;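 also: 100% = MG132 at 30 µM as the positive control and 0% = DMSO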
* marks the source's active call; other numbers are inactive results; i = inactive; ? = inconclusive; / = not tested or not shown. A selection: hits, their analogues and other compounds. The true share with any hit is near 2.6%.

SMILES	Mdm2 ligase inh	HSV replic up	HSF-1 act	HSF1 inh	Rad51 HR inh	Hsp70 act
CC[C@@H](C)[C@H](NC(=O)Cc1c(C)c2cc3c(C)coc3c(C)c2oc1=O)C(=O)O	/	/	-9	-2	/	/
CCC(Sc1nc(N)c(NC(=O)c2ccc(Br)o2)c(=O)[nH]1)C(=O)O (configuration not stated)	/	/	-6	-3	/	/
Cc1nn(-c2ccccc2)c(Cl)c1CN(C(=O)CCl)c1ccc(Cl)cc1	-22	i	-85	-86*	-2	0
CCCS/C(N)=N/N=C/c1cc(C)ccc1O	/	i	60*	32	6	0
COc1cccc(N2CCN(c3ncccn3)CC2)c1	-14	i	73*	42	-4	0
FC(F)(F)c1nnc2ccc(N3CCCC3)nn12	1	i	7	5	57*	0
C[C@]12CC[C@@H]3c4cc(O)c(O)cc4CC[C@H]3[C@@H]1CC[C@@H]2O	/	i	85*	55	-1	0
CC(C)(C)NC(=O)CN(C(=O)CNS(=O)(=O)c1ccc(Cl)cc1)c1ccc2c(c1)OCCO2	/	/	10	-3	/	/
CSc1ccccc1OCc1cc(C(=O)NC2CCOC(C)(C)C2)no1 (configuration not stated)	/	/	10	11	/	/
CCOC(=O)NC(=O)/C(C#N)=N/Nc1c(F)cccc1F	-14	i	64*	25	6	0
CCOc1ccc(N(CC(=O)NN=C2CCCC2)S(C)(=O)=O)cc1	-17	i	-90	-87*	/	0
O=C(N/N=C/c1ccco1)C(O)C(O)C(=O)N/N=C/c1ccco1 (configuration not stated)	/	/	7	-1	/	/
CSc1ncccc1C(=O)OCc1ccccc1	-11	i	58*	28	14	0
OC12CCCCC1C(c1ccc3c(c1)OCO3)N(Cc1ccccc1F)CC2 (configuration not stated)	-14	/	57*	28	/	0
COc1ccccc1C(=O)O/N=C(\N)c1ccccc1Cl	5	i	70*	24	8	0
Cc1sc2nc(C3CC3)nc(SCC(=O)NCc3ccco3)c2c1C	/	/	19	3	7	0
COCCCn1c(-c2ccc(OC)cc2)nc2c1c(=O)[nH]c(=O)n2Cc1ccccc1	/	/	15	0	/	/
COC(=O)c1cnc(SCC(=O)c2ccccc2)n1C	/	/	41	23	/	/
C=CCN1c2ccccc2[C@]23C[C@@H](C(=O)OC)N(C(=O)OCC)C2=NC(C(=O)OC)=C(C(=O)OC)[C@H]13	/	i	1	1	2	/
O=C(CSc1nnc(Cn2cnc3ccccc32)o1)Nc1cccc2ccccc12	-3	i	51*	12	-4	1
CC(=O)NC12CC3CC(C1)CC(C(=O)OCC(=O)NC(=O)c1cccn1C)(C3)C2	-4	i	10	5	1	0
Cc1ccc(C)n1-n1c(C)nc2sc(-c3ccccc3)cc2c1=O	-16	i	6	23	-1	0
Cc1ccc(NC(=O)c2c(Cl)n(C)c3ccccc23)cc1	-21	/	72*	42	/	0
CN1N=C2c3ccccc3CCC2C1c1ccc(C(F)(F)F)cc1 (configuration not stated)	-13	i	-60	-58*	20	/
CCOC(=O)c1c(-c2ccc(C)o2)csc1NC(=O)COC(=O)c1ccc(NC(N)=O)cc1	-17	i	74*	74	3	0
SMILES	Mdm2 ligase inh	HSV replic up	HSF-1 act	HSF1 inh	Rad51 HR inh	Hsp70 act
CCn1c(SCC(=O)N/N=C/c2ccc(C)s2)nc2ccccc21	-17	i	22	10	10	0
Cc1ccc(-c2cc(C(F)(F)F)c(C#N)c(SCC(=O)O)n2)cc1	-12	i	58*	35	-7	0
CC(C)(C)C(=O)N1CCN(c2ccc(NC(=O)c3ccc([N+](=O)[O-])o3)cc2)CC1	/	/	-5	1	/	/
Oc1ccccc1OCc1nc2ccccc2s1	-25	i	74*	33	2	0
CCOc1ccc(-c2nc(C#N)c(NCc3ccco3)o2)cc1	-19	i	-3	-6	-7	0
O=C(O)/C=C/c1cccc(NS(=O)(=O)c2ccccc2)c1	-12	i	-3	4	-7	0
COCCNC(=S)N1CCC(NC(=O)c2ccco2)CC1	-11	i	2	-2	2	0
Cc1cc(-c2n[nH]c(=S)n2/N=C/C(Cl)=C/c2ccccc2)n[nH]1	-11	i	50	13	7	0
CC(C)(C)c1ccc(-c2nnc3sc(-c4ccccn4)nn23)cc1	-46	i	-60	-53*	3	0
CC(=Nc1ccccc1)c1sc2ccccc2c1O	-12	?	35	20	/	0
